Shown are actives, neighbours in structure and some others; about 2.1% of the full set was active somewhere.
ARNT-TACC3 inh: disruptors of ARNT/TACC3 protein interaction, primary screen, biochemical, AlphaScreen, single concentration. hit rate 0.66% among 390,000. AID 623870, 2012. AlphaScreen His-ARNT PAS-B/GST-TACC3 binding, luminescence; TACC3 fragment carries E629A point mutation. inhibition, % at 9.99 µM. Transforming acidic coiled-coil-containing protein 3 (Homo sapiens), Q9Y6A5;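 active = mean inhibition of replicates at least 50% and at least half of replicates each reaching 50%; inconclusive = half or more replicates reach 50% but mean below 50%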
FGF22 binding: binders of human FGF22 protein, primary screen, FGF22 synaptogenesis inhibitor project, biophysical, thermal shift, single point; activity (Tm shift, normalised), % at 9.99 µM; Fibroblast growth factor 22 (Homo sapiens), Q9HCT0; hit rate 1.5% among 340,000; recombinant FGF22 thermal shift, SYPRO orange fluorescence; percent of sucrose octasulfate shift, DMSO zero;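 active = mean Tm shift, scaled 0 neutral to 100 positive control, at about 1.3% or above, every replicate too, limit read from the data; inconclusive = no clear call, values can overlap the other calls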
Target sequence (Q9HCT0 whole entry, looked up): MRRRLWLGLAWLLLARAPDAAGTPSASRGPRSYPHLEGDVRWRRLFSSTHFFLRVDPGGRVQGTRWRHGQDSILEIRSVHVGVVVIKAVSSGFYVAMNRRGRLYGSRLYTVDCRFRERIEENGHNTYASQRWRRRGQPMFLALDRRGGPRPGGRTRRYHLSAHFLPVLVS
MLL AF4-AF9 inh: inhibitors of AF4 peptide binding to AF9, primary screen, biochemical, AlphaScreen, biotin-AF4 peptide, FLAG-AF9, single point; Protein AF-9 (Homo sapiens), P42568; inhibition, % at 10 µM; hit rate 0.47% among 350,000; AID 651704, 2012;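 active = every replicate reaching a set inhibition limit, whatever the replicate mean, cut at about 25% in these data; inconclusive = mean inhibition reaches that limit but some replicates miss it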
PDI turbidity: inhibitors of human PDI, primary screen, biochemical, turbidity, single point, plate reader | Protein disulfide-isomerase (Homo sapiens), P07237 | PDI insulin aggregation turbidity, A650, 90 min | inhibition, % at 10 µM | hit rate 0.052% among 350,000 | AID 588391, 2011;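 active = mean inhibition across replicates of 30% or more, whatever share of single replicates reach that level; inconclusive = mean inhibition below 30% while every single replicate reaches 30%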
Target sequence (P07237 whole entry, looked up): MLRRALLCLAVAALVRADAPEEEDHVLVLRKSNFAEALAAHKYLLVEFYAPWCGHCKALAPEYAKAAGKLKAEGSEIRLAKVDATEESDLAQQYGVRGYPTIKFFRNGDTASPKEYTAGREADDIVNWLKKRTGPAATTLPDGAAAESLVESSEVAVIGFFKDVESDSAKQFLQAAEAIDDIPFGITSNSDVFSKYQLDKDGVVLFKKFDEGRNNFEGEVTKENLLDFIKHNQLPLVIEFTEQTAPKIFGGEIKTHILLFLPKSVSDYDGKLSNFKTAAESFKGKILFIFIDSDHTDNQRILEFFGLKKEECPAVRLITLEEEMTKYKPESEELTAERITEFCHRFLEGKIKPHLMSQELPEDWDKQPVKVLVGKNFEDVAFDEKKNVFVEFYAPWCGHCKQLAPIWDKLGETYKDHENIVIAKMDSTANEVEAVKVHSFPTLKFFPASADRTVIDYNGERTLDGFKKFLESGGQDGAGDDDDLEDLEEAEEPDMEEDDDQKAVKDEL
ERp5 block: inhibitors of ERp5-driven insulin aggregation, primary screen, biochemical, turbidity, absorbance 650 nm, single point. Protein disulfide-isomerase A6 (Homo sapiens), Q15084. 90 min. inhibition, % at 9.99 µM. hit rate 0.05% among 350,000;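 active = mean replicate inhibition above about 25%, with every replicate also reaching it, limit read from the data, passing the limit was not always enough; inconclusive = only one of those two criteria met; inactive = neither criterion met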
FN deposit inh: inhibitors of fibronectin matrix deposition, primary screen, AH1F cells, Alexa488-fibronectin fluorescence, plate reader; AH1F fibroblasts, overnight; inhibition, % at 12.6 µM; hit rate 0.086% among 350,000; AID 743247, 2014;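 active = mean inhibition across replicates of 30% or more, regardless of how many single replicates reach that level; inconclusive = mean under 30% yet at least half of replicates reach 30%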
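Material: AH1F fibroblast monolayer depositing Alexa488-labelled fibronectin into matrix / Amount: 10000 AH1F cells per well / Signal: fluorescence 485/525 nm / Medium: DMEM, 2% serum / Compound: single dose, pinned / Incubation: 1 h cell adhesion before compound, then overnight fibronectin incubation / Reagent: Alexa488-FN, 24 nM final / Read-out: inhibition of fibronectin deposition signal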
Each line names hits and unclear results; the compound was inactive in the other large screens.

C[C@H]1CN([C@@H](C)CO)C(=O)c2cc(NC(=O)Cn3cnnn3)ccc2O[C@@H]1CN(C)C(=O)Nc1ccc(F)cc1	none (no result: PDI turbidity)
CCCN1[C@@H]2c3ccc(-c4cccc(C(=O)N(C)C)c4)c(=O)n3C[C@@H]2[C@@H](CO)[C@@H]1C(=O)NCCOC	none (no result: PDI turbidity, FN deposit inh)
O=S(=O)(N[C@H]1CC[C@@H](CCn2cc(-c3ccccc3F)nn2)O[C@@H]1CO)c1ccc(F)cc1	none (no result: ARNT-TACC3 inh, FGF22 binding, PDI turbidity, FN deposit inh)
CNC(=O)CSc1nc2c([nH]c3ccccc32)c(=O)n1CCOC	FGF22 binding 43.9
Nc1[nH]n(-c2ccccc2)c(=O)c1N=Nc1ccc2c(c1)OCO2	none
O=C(CCS(=O)(=O)Cc1ccccc1)NCCc1ccccc1	FGF22 binding 43 (no result: FN deposit inh)
Cc1ccc(C(=O)Sc2cccccc2=O)cc1	ARNT-TACC3 inh 56.9
O=C(C[C@H]1CC[C@H]2[C@@H](COC[C@@H](O)CN2C(=O)Nc2cc(Cl)cc(Cl)c2)O1)N1CCCCC1	none (no result: PDI turbidity)
CCC(=O)N(C)C[C@@H]1Oc2cc(-c3ccccc3F)ccc2S(=O)(=O)N([C@H](C)CO)C[C@@H]1C	none (no result: PDI turbidity, FN deposit inh)
Cc1cc(N=Nc2ccc(C)c(N=Nc3cc(C)c(N)cc3N)c2)c(N)cc1N	MLL AF4-AF9 inh 63
CCOC(=O)/C=C1\SCC(=O)N1CC(=O)NCc1ccc(OC)c(OC)c1	FGF22 binding 43
CCOP(=O)(OCC)c1nc(-c2ccccc2Cl)oc1N1CCOCC1	FGF22 binding 45
CO[C@H]1CN(C)C(=O)c2cc(NS(=O)(=O)c3ccccc3)ccc2OC[C@@H](C)N(C(=O)NC(C)C)C[C@H]1C	none (no result: PDI turbidity)
COc1ccc(Br)cc1CSC(=N)N	none
O=C(C[C@H]1CC[C@H](NC(=O)Nc2ccccc2F)[C@@H](CO)O1)NCc1ccc(F)cc1	none (no result: ARNT-TACC3 inh, FGF22 binding, PDI turbidity, FN deposit inh)
Cc1noc(C)c1S(=O)(=O)Nc1ccc2c(c1)C(=O)N([C@H](C)CO)C[C@@H](C)[C@H](CN(C)C(=O)c1ccccc1)OCCCC[C@@H](C)O2	none (no result: FGF22 binding, PDI turbidity)
C[C@@H]1CCCCO[C@H](CN(C)Cc2ccc(C(F)(F)F)cc2)[C@H](C)CN([C@H](C)CO)C(=O)c2cc(N(C)C)ccc2O1	MLL AF4-AF9 inh 35 (no result: PDI turbidity, FN deposit inh)
COc1cc2[nH]c(=S)nc(NCc3cccs3)c2cc1OC	none
COc1ccc([Si](C)(C)[C@@H]2[C@@H](CCO)O[C@]3(C(=O)N(Cc4ccc(NC(=O)[C@H](C)O)cc4)c4ccccc43)[C@H]2C)cc1	none (no result: ARNT-TACC3 inh, PDI turbidity, FN deposit inh)
COc1ccc(-c2cc(=O)oc3cc(OC(C)C(=O)NCc4ccccn4)ccc23)cc1 (stereo not given)	FGF22 binding 49 (no result: PDI turbidity, FN deposit inh)
O=C(NC[C@@H]1[C@@H](c2ccccc2)[C@H](CO)N1Cc1ccccn1)C1CC1	none (no result: FGF22 binding, MLL AF4-AF9 inh, PDI turbidity, ERp5 block, FN deposit inh)
Cc1nc(SCc2cccc(C(=O)O)c2)nc2c1CCCC2	FGF22 binding 43
COCC(=O)Nc1ccc2c(c1)OC[C@H](C)N(C(=O)Cc1cccnc1)C[C@@H](C)[C@H](OC)CN(C)C2=O	none (no result: ARNT-TACC3 inh, PDI turbidity)
Cn1nnnc1SCC(=O)Nc1cc(S(=O)(=O)N2CCCC2)ccc1Cl	none (no result: FN deposit inh)
O=C1N[C@H](c2ccccc2)COCc2cn(nn2)CC[C@@H](Cc2ccc(C(F)(F)F)cc2)C(=O)N[C@H](c2ccccc2)COCc2cn(nn2)CC[C@H]1Cc1ccc(C(F)(F)F)cc1	none (no result: ARNT-TACC3 inh, FGF22 binding, MLL AF4-AF9 inh, PDI turbidity, ERp5 block)
O=C(NCC1CC1)[C@@H]1[C@@H](CO)[C@@H]2Cn3c(ccc(-c4cccnc4)c3=O)[C@H]1N2C(=O)C1CC1	none (no result: PDI turbidity, FN deposit inh)
C/C(N)=C(/C#N)C(=O)COC(=O)CNS(=O)(=O)c1ccc2ccccc2c1	none
COc1ccc(CNCC(O)(c2ccccc2)c2ccccc2)cc1OC	FGF22 binding 43.3
CO[C@H]1C=CO[C@@]2(C)Oc3c(C)c(O)c4c(O)c(c(C=NN5CCN(C)CC5)c(O)c4c3C2=O)NC(=O)C(C)=CC=C[C@H](C)[C@H](O)[C@@H](C)[C@@H](O)[C@@H](C)[C@H](OC(C)=O)[C@@H]1C	none
CS(=O)(=O)N1CCN(c2ccc(NC(=O)c3ccc([N+](=O)[O-])o3)cc2)CC1	FN deposit inh 36.0
COc1ccc2c3c(n(C)c2c1)[C@H](CO)N(Cc1ccccc1F)CC31CCN(CC2CC2)CC1	MLL AF4-AF9 inh 40.0 (no result: ARNT-TACC3 inh, PDI turbidity, FN deposit inh)
COCCn1c(SCc2ccc(F)cc2)nc2ccccc2c1=O	none
O=S1(=O)CC(c2ccccc2)=NN=C(c2ccccc2)C1	FGF22 binding 44 (no result: ARNT-TACC3 inh)
COc1ccc(N2C(=O)CC(Nc3ccc(C(=O)O)cc3)C2=O)cc1OC (stereo not given)	FGF22 binding 42.9
CC(C)c1csc(CN2CCC(C(=O)Nc3cccc(-c4ccco4)c3)CC2)n1	FGF22 binding 44 (no result: ARNT-TACC3 inh)
Cc1ccc(NC(=O)CCCCCC2NC(=O)NC2C)cc1 (stereo not given)	MLL AF4-AF9 inh 97.1 (no result: FN deposit inh)
C[C@H](NC(=O)C[C@@H]1C=C[C@@H](NC(=O)Nc2ccc3c(c2)OCO3)[C@H](CO)O1)c1ccccc1	none (no result: PDI turbidity)
COCc1cn([C@H]2C[C@@H]3O[C@@H](CO)CC[C@@H]3O[C@@H]2CCc2ccc(-c3ccc(OC)cc3)cc2)nn1	none (no result: ARNT-TACC3 inh, PDI turbidity, FN deposit inh)
Cc1ccc(S(=O)(=O)N(C)c2ccc3ccccc3c2)cc1	FGF22 binding 44
NS(=O)(=O)c1cccc(NC(=O)COC(=O)Cc2ccc(S(=O)(=O)N3CCCCC3)s2)c1	FGF22 binding 43.0
CC=Cc1ccc2n(c1=O)C[C@H]1[C@H](CO)[C@@H](C(=O)NCc3ccccc3)[C@@H]2N1CC (mixture of isomers)	FGF22 binding 1.4 (no result: PDI turbidity, FN deposit inh)
O=c1sc2ccccc2c(=O)n1Cc1ccccc1F	FGF22 binding 43
O=C1NCC2=C1C(c1ccc(Br)cc1)Nc1ccccc1N2 (stereo not given)	ARNT-TACC3 inh active (no result: FGF22 binding, MLL AF4-AF9 inh, ERp5 block, FN deposit inh)
C#CCOCCOCCOCCNc1nc(N2CCN(C(=O)[C@H](CCCCN)n3cc(CCCC)nn3)CC2)nc(N2CCN(C(=O)[C@H](Cc3ccc(O)cc3)n3cc(CCO)nn3)CC2)n1	PDI turbidity 129 (no result: FGF22 binding, MLL AF4-AF9 inh, ERp5 block, FN deposit inh)
COc1cc(/C=N/Nc2ncc(C(F)(F)F)cc2Cl)cc(OC)c1O	none (no result: FGF22 binding, MLL AF4-AF9 inh, ERp5 block)
OCc1ccc(O)c2ncccc12	ARNT-TACC3 inh 71 (no result: FGF22 binding, MLL AF4-AF9 inh, ERp5 block, FN deposit inh)
CC(C)NC(=O)N(C)C[C@H]1OCCCC[C@@H](C)Oc2ccc(NS(=O)(=O)c3ccccc3)cc2C(=O)N([C@@H](C)CO)C[C@@H]1C	none (no result: ARNT-TACC3 inh, PDI turbidity, ERp5 block, FN deposit inh)
Cc1cc(/C=C2\SC(=S)N(C)C2=O)c(C)n1-c1ccccc1O	none
Cc1cccc(Cc2c(C)[nH]c(=O)c(C#N)c2C)c1	FGF22 binding 43
c1ccc(-c2csc(N3CCSCC3)n2)cc1	none
N/C(=N\OC(=O)CCCOc1ccccc1)c1ccc([N+](=O)[O-])cc1	FGF22 binding 43.0
Cc1ccc(-c2ccc(C3[C@@H]4CN(S(=O)(=O)c5ccccc5)C[C@H]3N4)cc2)cc1 (stereo not given in full)	none (no result: ARNT-TACC3 inh, FGF22 binding, PDI turbidity)
COc1ccccc1N1CCN(C(=O)CCC(=O)O)CC1	FGF22 binding 43 (no result: ARNT-TACC3 inh)
CS(=O)(=O)NN1C(=O)c2ccccc2NC12CCCC2	FGF22 binding 43
